Assay results taken from ChEMBL document CHEMBL1154968, “Tellimagrandin I, HCV invasion inhibitor from Rosae Rugosae Flos” (Bioorg Med Chem Lett, 2010).

What was measured:
Hepatitis C virus [1] = assay: Antiviral activity against G envelope protein expressing HCV infected in HepG2 cells assessed as inhibition of viral invasion at 1 uM after 24 hrs by SEAP reporter gene assay; type: functional, Hepacivirus hominis; details: HepG2, 24 h
Summary of the method: (§1)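 HepG2 cells seeded at 9.0 × 10⁴ cells/mL in DMEM with 10% FBS were grown 24 h at 37 °C under 5% CO₂. Samples in DMSO were diluted in medium (final DMSO 1.0%) and added 1 h before inoculation. After a further 24 h, supernatant SEAP activity was read by fluorescence.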

Hepatitis C virus [2] = assay: Antiviral activity against G envelope protein expressing HCV infected in HepG2 cells assessed as inhibition of viral invasion at 3 uM after 24 hrs by SEAP reporter gene assay; type: functional, Hepacivirus hominis; details: HepG2, 24 h; summary of the method: as §1
Hepatitis C virus [3] = assay: Antiviral activity against E1 and E2 envelope protein expressing HCV infected in HepG2 cells assessed as inhibition of viral invasion at 3 uM after 24 hrs by SEAP reporter gene assay; type: functional, Hepacivirus hominis; details: HepG2, 24 h; summary of the method: as §1
Hepatitis C virus [4] = assay: Antiviral activity against E1 and E2 envelope protein expressing HCV infected in HepG2 cells assessed as inhibition of viral invasion at 1 uM after 24 hrs by SEAP reporter gene assay; type: functional, Hepacivirus hominis; details: HepG2, 24 h; summary of the method: as §1
Hepatitis C virus [5] = assay: Antiviral activity against G envelope protein expressing HCV infected in HepG2 cells assessed as inhibition of viral invasion at 10 uM after 24 hrs by SEAP reporter gene assay; type: functional, Hepacivirus hominis; details: HepG2, 24 h; summary of the method: as §1
Hepatitis C virus [6] = assay: Antiviral activity against E1 and E2 envelope protein expressing HCV infected in HepG2 cells assessed as inhibition of viral invasion at 10 uM after 24 hrs by SEAP reporter gene assay; type: functional, Hepacivirus hominis; details: HepG2, 24 h; summary of the method: as §1
[7] = Growth inhibition of human HepG2 cells at 10 uM; type: cell-based; details: read-out: GI

For `O=C(OC[C@H]1OC(O)[C@H](OC(=O)c2cc(O)c(O)c(O)c2)[C@@H](OC(=O)c2cc(O)c(O)c(O)c2)[C@@H]1OC(=O)c1cc(O)c(O)c(O)c1)c1cc(O)c(O)c(O)c1` (stereo not given in full), the inhibition at 1 µM (Hepatitis C virus [1]) was 16%, the inhibition at 3 µM (Hepatitis C virus [2]) was 40.7% and the inhibition at 3 µM (Hepatitis C virus [3]) was 20.8%. The inhibition at 1 µM (Hepatitis C virus [4]) was 9.1%, the inhibition at 10 µM (Hepatitis C virus [5]) was 51.2% and the inhibition at 10 µM (Hepatitis C virus [6]) was 43.7%.
`O=C(O[C@@H]1O[C@@H]2COC(=O)c3cc(O)c(O)c(O)c3-c3c(cc(O)c(O)c3O)C(=O)O[C@H]2[C@H](OC(=O)c2cc(O)c(O)c(O)c2)[C@H]1OC(=O)c1cc(O)c(O)c(O)c1)c1cc(O)c(O)c(O)c1` [EUGENIIN] showed an inhibition at 1 µM (Hepatitis C virus [1]) of 17.2%, an inhibition at 3 µM (Hepatitis C virus [2]) of 21.2% and an inhibition at 3 µM (Hepatitis C virus [3]) of 51.3%. For the same compound, the inhibition at 1 µM (Hepatitis C virus [4]) was 18.4%, the inhibition at 10 µM (Hepatitis C virus [5]) was 35.7% and the inhibition at 10 µM (Hepatitis C virus [6]) was 92.8%.
Compound `O=C1OC[C@H]2OC(O)[C@@H]3OC(=O)c4cc(O)c(O)c(O)c4-c4c(cc(O)c(O)c4O)C(=O)O[C@H]3[C@@H]2OC(=O)c2cc(O)c(O)c(O)c2-c2c1cc(O)c(O)c2O` (stereo not given in full) [PEDUNCULAGIN] has an inhibition at 1 µM (Hepatitis C virus [1]) of 9.4%, an inhibition at 3 µM (Hepatitis C virus [2]) of 14.8% and an inhibition at 3 µM (Hepatitis C virus [3]) of 58.8%. The inhibition at 1 µM (Hepatitis C virus [4]) was 14.6%, the inhibition at 10 µM (Hepatitis C virus [5]) was 30.9% and the inhibition at 10 µM (Hepatitis C virus [6]) was 81.1%.
Work on `O=C(OC[C@H]1O[C@@H](OC(=O)c2cc(O)c(O)c(O)c2)[C@H](OC(=O)c2cc(O)c(O)c(O)c2)[C@@H](OC(=O)c2cc(O)c(O)c(O)c2)[C@@H]1OC(=O)c1cc(O)c(O)c(O)c1)c1cc(O)c(O)c(O)c1` [PENTAGALLOYL GLUCOSE] yielded an inhibition at 1 µM (Hepatitis C virus [1]) of 5%, an inhibition at 3 µM (Hepatitis C virus [2]) of 22.8% and an inhibition at 3 µM (Hepatitis C virus [3]) of 28.9%. It also gave an inhibition at 1 µM (Hepatitis C virus [4]) of 4.2%, an inhibition at 10 µM (Hepatitis C virus [5]) of 40.7% and an inhibition at 10 µM (Hepatitis C virus [6]) of 72.3%.
For `O=C(O[C@H]1[C@@H]2OC(=O)c3cc(O)c(O)c(O)c3-c3c(cc(O)c(O)c3O)C(=O)OC[C@H]2OC(O)[C@@H]1OC(=O)c1cc(O)c(O)c(O)c1)c1cc(O)c(O)c(O)c1` (stereo not given in full) [Tellimagrandin I], the inhibition at 10 µM [7] was 15.6%.
